For 28 compounds, Ki and Ratio Ki results are on record in ChEMBL document CHEMBL1146066, “4-quinolone derivatives: high-affinity ligands at the benzodiazepine site of brain GABA A receptors. synthesis, pharmacology, and pharmacophore modeling” (J Med Chem, 2006).

For assay [1], the target named is GABA-A receptor; anion channel. Kind of assay: Displacement of [3H]flumazenil from GABA-A receptor in rat cortical membranes. In kind it is cell membranes, Membrane. Put shortly: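 Rat cortex was homogenized in Tris-HCl, washed by centrifugation, incubated 30 min at 37 °C, and stored frozen. Assays used ca. 50 µg protein per 0.55 mL in Tris-citrate 50 mM pH 7.1 with 1 nM [3H]flumazenil for 40 min on ice, then filtered. Nonspecific binding came from 1 µM clonazepam.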
In general terms: Loss of bound radioactivity is the signal in a displacement assay; it reports binding, not function.

Assay [2] is described as follows: Selectivity for human GABA-Aalpha1 receptor plus beta-2-gamma-2 over GABA-Aalpha3 receptor plus beta2gamma2.
The target in assay [3] is GABA A receptor alpha-1/beta-2/gamma-2 (Homo sapiens). The experiment in a line: Displacement of [3H]Flumazenil from human GABA-Aalpha1 receptor plus beta-2-gamma-2 expressed in HEK293 cells.
The target in assay [4] is T1, GABA A receptor alpha-3/beta-2/gamma-2 (Homo sapiens, UniProt P18507+P34903+P47870).
T1 sequence (P47870 whole entry): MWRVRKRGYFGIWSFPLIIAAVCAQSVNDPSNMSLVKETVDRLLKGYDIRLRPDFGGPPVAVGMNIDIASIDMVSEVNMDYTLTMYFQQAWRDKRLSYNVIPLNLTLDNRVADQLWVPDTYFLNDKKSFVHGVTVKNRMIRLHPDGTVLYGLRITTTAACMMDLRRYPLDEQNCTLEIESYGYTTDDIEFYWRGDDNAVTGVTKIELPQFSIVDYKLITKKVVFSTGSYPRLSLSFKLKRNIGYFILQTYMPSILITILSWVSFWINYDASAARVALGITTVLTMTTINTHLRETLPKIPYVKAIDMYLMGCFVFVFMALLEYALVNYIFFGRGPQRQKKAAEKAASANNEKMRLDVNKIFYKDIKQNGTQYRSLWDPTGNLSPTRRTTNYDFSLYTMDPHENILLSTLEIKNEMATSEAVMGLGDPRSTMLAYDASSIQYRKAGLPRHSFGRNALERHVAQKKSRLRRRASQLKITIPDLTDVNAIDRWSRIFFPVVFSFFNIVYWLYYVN
T1 sequence (P18507 whole entry): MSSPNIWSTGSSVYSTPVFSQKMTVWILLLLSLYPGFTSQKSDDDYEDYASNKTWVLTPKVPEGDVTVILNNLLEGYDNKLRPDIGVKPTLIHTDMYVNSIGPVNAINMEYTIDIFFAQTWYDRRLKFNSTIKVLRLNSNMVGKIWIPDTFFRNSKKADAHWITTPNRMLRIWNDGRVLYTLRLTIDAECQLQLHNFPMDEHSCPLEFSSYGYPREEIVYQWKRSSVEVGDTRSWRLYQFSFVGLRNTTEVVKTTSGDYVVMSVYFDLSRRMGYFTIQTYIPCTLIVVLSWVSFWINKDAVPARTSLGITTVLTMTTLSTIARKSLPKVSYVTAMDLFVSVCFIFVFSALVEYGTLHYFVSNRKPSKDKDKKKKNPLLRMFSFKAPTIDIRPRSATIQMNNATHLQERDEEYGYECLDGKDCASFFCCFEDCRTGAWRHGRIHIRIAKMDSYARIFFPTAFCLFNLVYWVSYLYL
T1 sequence (P34903 whole entry): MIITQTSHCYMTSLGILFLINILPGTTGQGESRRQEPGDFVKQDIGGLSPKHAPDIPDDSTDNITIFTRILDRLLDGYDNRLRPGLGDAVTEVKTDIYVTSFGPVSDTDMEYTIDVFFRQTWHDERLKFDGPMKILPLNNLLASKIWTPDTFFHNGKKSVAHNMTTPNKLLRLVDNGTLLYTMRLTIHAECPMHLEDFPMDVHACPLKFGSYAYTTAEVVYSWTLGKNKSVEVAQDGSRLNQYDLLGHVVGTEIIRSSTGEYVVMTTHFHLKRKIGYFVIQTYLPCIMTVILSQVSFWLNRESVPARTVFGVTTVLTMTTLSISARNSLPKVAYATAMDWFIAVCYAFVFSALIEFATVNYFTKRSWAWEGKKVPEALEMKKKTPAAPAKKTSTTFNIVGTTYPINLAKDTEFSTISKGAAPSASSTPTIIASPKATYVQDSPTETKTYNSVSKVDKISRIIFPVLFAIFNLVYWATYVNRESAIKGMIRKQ
Kind of assay: Displacement of [3H]Flumazenil from human GABA-Aalpha3 receptor plus beta-2-gamma-2 expressed in HEK293 cells. Format: cell-based. The gist of the method: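 Membranes of HEK 293 cells carrying human α1β2γ2S or α3β2γ2S GABAA receptors, ca. 25 µg protein per 0.55 mL assay in Tris-citrate 50 mM pH 7.1. Incubated with 1 nM [3H]flumazenil (87 Ci/mmol) and test substance at 0-4 °C for 40 min, then filtered on GF/C and washed. Nonspecific binding taken with 1 µM clonazepam.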

The Ki is a measure of affinity in units of concentration, obtained from inhibition or displacement. Regarding `CCc1ccc2ncc(C(=O)O)c(O)c2c1`, in assay [1], the inhibition constant (Ki) worked out at 208 nM. Same read-out and setting: then `CCc1ccc2ncc(C(=O)OC(C)C)c(O)c2c1`, with 214 nM. Take `CCOC(=O)c1c[nH]c2ccc(Cc3ccccc3)cc2c1=O`: the Ratio Ki in assay [2] was 27. Consider `CCCCOC(=O)c1cnc2ccc(CC)cc2c1O`, for which, in assay [1], the Ki was determined as 13 nM. Still for that read-out and setting: with `CCOC(=O)c1c(C)nc2ccc(Br)cc2c1O` the figure was 4200 nM. `CCc1ccc2ncc(C(=O)OCCC(C)C)c(O)c2c1`: the inhibition constant Ki came to 28 nM in assay [1], 4.1 nM in assay [3] and 89 nM in assay [4]. Further, the Ratio Ki in assay [2] stood at 22. In assay [1], `CCOC(=O)c1cnc2ccccc2c1O` registered a Ki of 78 nM.

`CCCOC(=O)c1cnc2ccc(Cc3ccccc3)cc2c1O` came in with a Ki in assay [1] of 0.17 nM. The same measure, in the same setting: with `CCCCOC(=O)c1cnc2ccccc2c1O` the figure was 54 nM; with `CCOC(=O)c1cnc2ccc(C(F)(F)F)cc2c1O`, 122 nM. In assay [1], `CCc1ccc2ncc(C(=O)OCC(C)CC)c(O)c2c1` (stereo unspecified) had a Ki of 28 nM. In assay [1], `CCOC(=O)c1cnc2ccc(CC)cc2c1O` registered a Ki of 20 nM. Same read-out and setting: with `CCc1ccc2ncc(C(=O)OCC(CC)CC)c(O)c2c1` the figure was 92 nM; with `CCCNC(=O)c1cnc2ccc(CC)cc2c1O`, 0.26 nM; with `CCCc1ccc2ncc(C(=O)OCC)c(O)c2c1`, 17 nM. The same measure, in the same setting: with `CCCCNC(=O)c1cnc2ccc(CC)cc2c1O` the figure was 0.54 nM; with `CCc1ccc2ncc(C(=O)OC(CC)CC)c(O)c2c1`, 2600 nM. Turning to `CCOC(=O)c1cnc2cc(C)nn2c1O`, the inhibition constant Ki in assay [1] is > 10000 nM. In the case of `CCOC(=O)c1cnc2ccc(Br)cc2c1O`, the Ki in assay [1] came out at 16 nM; in assay [3] it was 14 nM; in assay [4], 26 nM. Also, in assay [2], the Ratio Ki was 2. In assay [1], `CCCCCOC(=O)c1cnc2ccc(CC)cc2c1O` returned an inhibition constant Ki of 35 nM. With `CCOC(=O)c1cnc2ccc(Cc3ccccc3)cc2c1O`, the Ki was 1.4 nM in assay [1], 0.27 nM in assay [3] and 7.2 nM in assay [4]. As to `CCCNC(=O)c1cnc2ccc(Cc3ccccc3)cc2c1O`, in assay [1], the affinity, expressed as Ki, was 0.048 nM. Same read-out and setting: then `CCOC(=O)c1cnc2ccnn2c1O`, with > 10000 nM; and `CCc1ccc2ncc(C(=O)OC3CCCC3)c(O)c2c1`, with 19 nM; and `CCCOC(=O)c1cnc2cc(C)nn2c1O`, with 870 nM.

`CCc1ccc2ncc(C(=O)OC(C)CC(C)C)c(O)c2c1` (stereo unspecified) came in with an inhibition constant Ki in assay [1] of 295 nM. Same read-out and setting: with `CCOC(=O)c1cnc2ccc(C(C)C)cc2c1O` the figure was 15 nM; with `CCCOC(=O)c1cnc2ccc(CC)cc2c1O`, 1.8 nM.
